According to ChEMBL document CHEMBL4152184, “NB 06: From a simple lysosomotropic aSMase inhibitor to tools for elucidating the role of lysosomes in signaling apoptosis and LPS-induced inflammation” (Eur J Med Chem, 2018):

How the values were obtained:
MONO-MAC-6 [1] = assay: Downregulation of CXCL2 mRNA expression level in human MONO-MAC-6 cells at 5 uM incubated for 30 mins measured after 4 hrs by qRT-PCR method relative to control; format: functional
MONO-MAC-6 [2] = assay: Downregulation of CXCL2 mRNA expression level in human MONO-MAC-6 cells at 5 uM incubated for 30 mins measured after 2 hrs by qRT-PCR method relative to control; format: functional
MONO-MAC-6 [3] = assay: Downregulation of PTX3 mRNA expression level in LPS-stimulated human MONO-MAC-6 cells at 5 uM preincubated for 30 mins followed by LPS stimulation measured after 6 hrs by oligonucleotide array hybridization assay (reference value: 3.18); format: functional
Method in brief: (§1)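 Total RNA was isolated, transcribed and labeled with DY-647 dye, then co-hybridized with DY-548-labeled cDNA from untreated cells on an inflammation oligonucleotide chip (780 gene probes). Differential expression >1.5 was taken as significant.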

MONO-MAC-6 [4] = assay: Downregulation of ICAM1 mRNA expression level in human MONO-MAC-6 cells at 5 uM incubated for 30 mins measured after 6 hrs by oligonucleotide array hybridization assay relative to control; format: functional; method in brief: as §1
MONO-MAC-6 [5] = assay: Upregulation of IFNA13 mRNA expression level in LPS-stimulated human MONO-MAC-6 cells preincubated for 30 mins followed by LPS stimulation measured after 1 hr by qRT-PCR analysis relative to control; format: functional
MONO-MAC-6 [6] = assay: Upregulation of CCL20 mRNA expression level in LPS-stimulated human MONO-MAC-6 cells at 5 uM preincubated for 30 mins followed by LPS stimulation measured after 2 hrs by oligonucleotide array hybridization assay (reference value: 2.87); format: functional
MONO-MAC-6 [7] = assay: Downregulation of CCL4 mRNA expression level in human MONO-MAC-6 cells at 5 uM incubated for 30 mins measured after 2 hrs by oligonucleotide array hybridization assay relative to control; format: functional; method in brief: as §1
[8] = target: T1, Acid ceramidase (Homo sapiens) (UniProt Q13510); assay: Inhibition of exogenous C6-ceramid-stimulated acid ceramidase in human PBMC assessed as ratio of C16-ceramide/lipid phosphate level at 10 uM preincubated for 30 mins followed by C6-ceramid stimulation measured after 4 hrs by HPLC method (reference value: 2.19); format: cell-based
T1 sequence (whole entry): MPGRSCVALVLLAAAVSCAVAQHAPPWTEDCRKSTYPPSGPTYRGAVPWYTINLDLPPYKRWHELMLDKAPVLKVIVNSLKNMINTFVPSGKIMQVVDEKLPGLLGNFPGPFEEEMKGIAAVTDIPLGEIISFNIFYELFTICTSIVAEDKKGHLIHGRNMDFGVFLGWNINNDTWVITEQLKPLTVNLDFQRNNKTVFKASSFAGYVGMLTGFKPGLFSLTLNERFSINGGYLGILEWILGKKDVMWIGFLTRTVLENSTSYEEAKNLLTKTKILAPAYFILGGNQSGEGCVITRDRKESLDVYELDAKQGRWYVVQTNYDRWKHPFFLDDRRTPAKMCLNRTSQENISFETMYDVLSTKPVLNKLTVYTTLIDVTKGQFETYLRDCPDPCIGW
Method in brief: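 Human macrophages from primary culture were preincubated 30 min with 10 µM compound. They were then stimulated 4 h with mmLDL (54 µg/mL), TNFalpha (3 ng/mL) or exogenous C6-ceramide (10 µM), or left unstimulated. Individual ceramide species (C16 and C24:1) were quantified in the cell lipid extracts.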

MONO-MAC-6 [9] = assay: Downregulation of IL-6 mRNA expression level in human MONO-MAC-6 cells at 5 uM incubated for 30 mins measured after 4 hrs by qRT-PCR method relative to control; format: functional
MONO-MAC-6 [10] = assay: Downregulation of CXCL3 mRNA expression level in LPS-stimulated human MONO-MAC-6 cells at 5 uM preincubated for 30 mins followed by LPS stimulation measured after 1 hr by oligonucleotide array hybridization assay (reference value: 1.18); format: functional; method in brief: as §1
MONO-MAC-6 [11] = assay: Downregulation of TNFalpha mRNA expression level in human MONO-MAC-6 cells at 5 uM incubated for 30 mins measured after 1 hr by qRT-PCR method relative to control; format: functional
MONO-MAC-6 [12] = assay: Downregulation of CCL20 mRNA expression level in LPS-stimulated human MONO-MAC-6 cells at 5 uM preincubated for 30 mins followed by LPS stimulation measured after 6 hrs by oligonucleotide array hybridization assay (reference value: 5.78); format: functional; method in brief: as §1
MONO-MAC-6 [13] = assay: Upregulation of ICAM1 mRNA expression level in human MONO-MAC-6 cells at 5 uM incubated for 30 mins measured after 1 hr by oligonucleotide array hybridization assay relative to control; format: functional
MONO-MAC-6 [14] = assay: Downregulation of IL23A mRNA expression level in human MONO-MAC-6 cells at 5 uM incubated for 30 mins measured after 2 hrs by qRT-PCR method relative to control; format: functional
MONO-MAC-6 [15] = assay: Downregulation of PTGS2 mRNA expression level in human MONO-MAC-6 cells at 5 uM incubated for 30 mins measured after 6 hrs by oligonucleotide array hybridization assay relative to control; format: functional; method in brief: as §1
MONO-MAC-6 [16] = assay: Upregulation of IL23A mRNA expression level in human MONO-MAC-6 cells at 5 uM incubated for 30 mins measured after 1 hr by qRT-PCR method relative to control; format: functional
MONO-MAC-6 [17] = assay: Downregulation of IL-6 mRNA expression level in LPS-stimulated human MONO-MAC-6 cells at 5 uM preincubated for 30 mins followed by LPS stimulation measured after 6 hrs by qRT-PCR method (reference value: 5.09); format: functional
MONO-MAC-6 [18] = assay: Downregulation of PTX3 mRNA expression level in human MONO-MAC-6 cells at 5 uM incubated for 30 mins measured after 1 hr by oligonucleotide array hybridization assay relative to control; format: functional; method in brief: as §1
MONO-MAC-6 [19] = assay: Downregulation of TNFalpha mRNA expression level in human MONO-MAC-6 cells at 5 uM incubated for 30 mins measured after 2 hrs by qRT-PCR method relative to control; format: functional
MONO-MAC-6 [20] = assay: Upregulation of CXCL10 mRNA expression level in LPS-stimulated human MONO-MAC-6 cells at 5 uM preincubated for 30 mins followed by LPS stimulation measured after 1 hr by oligonucleotide array hybridization assay (reference value: 1.18); format: functional
MONO-MAC-6 [21] = assay: Downregulation of TNFalpha mRNA expression level in human MONO-MAC-6 cells at 5 uM incubated for 30 mins measured after 4 hrs by qRT-PCR method relative to control; format: functional
MONO-MAC-6 [22] = assay: Upregulation of PTX3 mRNA expression level in LPS-stimulated human MONO-MAC-6 cells at 5 uM preincubated for 30 mins followed by LPS stimulation measured after 2 hrs by oligonucleotide array hybridization assay (reference value: 1.56); format: functional

COc1ccc(CCN(C)CCCn2c3ccccc3c3ccccc32)cc1
fold change (FC) (MONO-MAC-6 [1]): 1.845
fold change (FC) (MONO-MAC-6 [2]): 1.27
fold change (FC) (MONO-MAC-6 [3]): 1.05
fold change (FC) (MONO-MAC-6 [4]): 1.79
fold change (FC) (MONO-MAC-6 [5]): 41.95
fold change (FC) (MONO-MAC-6 [6]): 2.7
fold change (FC) (MONO-MAC-6 [7]): 1.05
Ratio [8]: 0.47
fold change (FC) (MONO-MAC-6 [9]): 2.25
fold change (FC) (MONO-MAC-6 [10]): 1.24
fold change (FC) (MONO-MAC-6 [11]): 1.83
fold change (FC) (MONO-MAC-6 [12]): 1.07
fold change (FC) (MONO-MAC-6 [13]): 1.1
fold change (FC) (MONO-MAC-6 [14]): 1.24
fold change (FC) (MONO-MAC-6 [15]): 2.23
fold change (FC) (MONO-MAC-6 [16]): 1.01
fold change (FC) (MONO-MAC-6 [17]): 1.1
fold change (FC) (MONO-MAC-6 [18]): 1.48
fold change (FC) (MONO-MAC-6 [19]): 3.78
fold change (FC) (MONO-MAC-6 [20]): 1.69
fold change (FC) (MONO-MAC-6 [21]): 2.86
fold change (FC) (MONO-MAC-6 [22]): 1.2
